Source: ChEMBL document CHEMBL4261538, “Synthesis and molecular docking studies of xanthone attached amino acids as potential antimicrobial and anti-inflammatory agents” (Medchemcomm, 2017)
Converted amounts (≈) assume the structure as drawn.

Assays:
Staphylococcus aureus [1] = assay: Antibacterial activity against Staphylococcus aureus at 25 ug/ml incubated for 24 hrs by agar well diffusion method; type: functional; details: read-out: DIZ
Summary of the method: (§1)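 Bacteria grown in nutrient broth at 37 °C for 24 h, then subcultured at room temperature. Compounds dissolved in DMSO at 5 mg mL⁻¹ and 5–20 µL added to 6 mm wells, giving 25, 50, 75, 100 µg per well. Gentamicin was the positive control and DMSO the negative control. Plates held at 37 °C for 24 h, then inhibition zone diameter (mm) measured. Values are means of three determinations.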

Staphylococcus aureus [2] = assay: Antibacterial activity against Staphylococcus aureus at 50 ug/ml incubated for 24 hrs by agar well diffusion method; type: functional; details: read-out: DIZ; summary of the method: as §1
Staphylococcus aureus [3] = assay: Antibacterial activity against Staphylococcus aureus at 75 ug/ml incubated for 24 hrs by agar well diffusion method; type: functional; details: read-out: DIZ; summary of the method: as §1
Staphylococcus aureus [4] = assay: Antibacterial activity against Staphylococcus aureus at 100 ug/ml incubated for 24 hrs by agar well diffusion method; type: functional; details: read-out: DIZ; summary of the method: as §1
Bacillus subtilis [5] = assay: Antibacterial activity against Bacillus subtilis at 25 ug/ml incubated for 24 hrs by agar well diffusion method; type: functional; details: read-out: DIZ; summary of the method: as §1
Bacillus subtilis [6] = assay: Antibacterial activity against Bacillus subtilis at 50 ug/ml incubated for 24 hrs by agar well diffusion method; type: functional; details: read-out: DIZ; summary of the method: as §1
Bacillus subtilis [7] = assay: Antibacterial activity against Bacillus subtilis at 75 ug/ml incubated for 24 hrs by agar well diffusion method; type: functional; details: read-out: DIZ; summary of the method: as §1
Bacillus subtilis [8] = assay: Antibacterial activity against Bacillus subtilis at 100 ug/ml incubated for 24 hrs by agar well diffusion method; type: functional; details: read-out: DIZ; summary of the method: as §1
Escherichia coli [9] = assay: Antibacterial activity against Escherichia coli at 25 ug/ml incubated for 24 hrs by agar well diffusion method; type: functional; details: read-out: DIZ; summary of the method: as §1
Escherichia coli [10] = assay: Antibacterial activity against Escherichia coli at 50 ug/ml incubated for 24 hrs by agar well diffusion method; type: functional; details: read-out: DIZ; summary of the method: as §1
Escherichia coli [11] = assay: Antibacterial activity against Escherichia coli at 75 ug/ml incubated for 24 hrs by agar well diffusion method; type: functional; details: read-out: DIZ; summary of the method: as §1
Escherichia coli [12] = assay: Antibacterial activity against Escherichia coli at 100 ug/ml incubated for 24 hrs by agar well diffusion method; type: functional; details: read-out: DIZ; summary of the method: as §1
Klebsiella pneumoniae [13] = assay: Antibacterial activity against Klebsiella pneumoniae at 25 ug/ml incubated for 24 hrs by agar well diffusion method; type: functional; details: read-out: DIZ; summary of the method: as §1
Klebsiella pneumoniae [14] = assay: Antibacterial activity against Klebsiella pneumoniae at 50 ug/ml incubated for 24 hrs by agar well diffusion method; type: functional; details: read-out: DIZ; summary of the method: as §1
Klebsiella pneumoniae [15] = assay: Antibacterial activity against Klebsiella pneumoniae at 75 ug/ml incubated for 24 hrs by agar well diffusion method; type: functional; details: read-out: DIZ; summary of the method: as §1
Klebsiella pneumoniae [16] = assay: Antibacterial activity against Klebsiella pneumoniae at 100 ug/ml incubated for 24 hrs by agar well diffusion method; type: functional; details: read-out: DIZ; summary of the method: as §1
Aspergillus niger [17] = assay: Antifungal activity against Aspergillus niger at 25 ug/ml incubated for 48 hrs by agar well diffusion method; type: functional; details: read-out: DIZ
Summary of the method: (§2)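 Compounds dissolved in DMSO at 5 mg mL⁻¹ and 5–20 µL added to 6 mm wells, giving 25, 50, 75, 100 µg per well. Bavistin was the positive control and DMSO the negative control. Plates incubated at 28 °C for 48 h, then inhibition zone diameter (mm) measured. Values are means of three determinations.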

Aspergillus niger [18] = assay: Antifungal activity against Aspergillus niger at 50 ug/ml incubated for 48 hrs by agar well diffusion method; type: functional; details: read-out: DIZ; summary of the method: as §2
Aspergillus niger [19] = assay: Antifungal activity against Aspergillus niger at 75 ug/ml incubated for 48 hrs by agar well diffusion method; type: functional; details: read-out: DIZ; summary of the method: as §2
Aspergillus niger [20] = assay: Antifungal activity against Aspergillus niger at 100 ug/ml incubated for 48 hrs by agar well diffusion method; type: functional; details: read-out: DIZ; summary of the method: as §2
Candida albicans [21] = assay: Antifungal activity against Candida albicans at 25 ug/ml incubated for 48 hrs by agar well diffusion method; type: functional; details: read-out: DIZ; summary of the method: as §2
Candida albicans [22] = assay: Antifungal activity against Candida albicans at 50 ug/ml incubated for 48 hrs by agar well diffusion method; type: functional; details: read-out: DIZ; summary of the method: as §2
Candida albicans [23] = assay: Antifungal activity against Candida albicans at 75 ug/ml incubated for 48 hrs by agar well diffusion method; type: functional; details: read-out: DIZ; summary of the method: as §2
Candida albicans [24] = assay: Antifungal activity against Candida albicans at 100 ug/ml incubated for 48 hrs by agar well diffusion method; type: functional; details: read-out: DIZ; summary of the method: as §2
Fusarium oxysporum [25] = assay: Antifungal activity against Fusarium oxysporum at 25 ug/ml incubated for 48 hrs by agar well diffusion method; type: functional; details: read-out: DIZ; summary of the method: as §2
Fusarium oxysporum [26] = assay: Antifungal activity against Fusarium oxysporum at 50 ug/ml incubated for 48 hrs by agar well diffusion method; type: functional; details: read-out: DIZ; summary of the method: as §2
Fusarium oxysporum [27] = assay: Antifungal activity against Fusarium oxysporum at 75 ug/ml incubated for 48 hrs by agar well diffusion method; type: functional; details: read-out: DIZ; summary of the method: as §2
Fusarium oxysporum [28] = assay: Antifungal activity against Fusarium oxysporum at 100 ug/ml incubated for 48 hrs by agar well diffusion method; type: functional; details: read-out: DIZ; summary of the method: as §2
Erythrocyte = assay: Anti-inflammatory activity in human RBC assessed as inhibition of hypotonic solution-induced hemolysis after 10 mins by spectrophotometric method; type: functional, cell-based
Summary of the method: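 Human blood (heparinized) washed with 0.9% saline, packed cells made into a 40% v/v stock in isotonic phosphate buffer (154 mM NaCl, 10 mM sodium phosphate, pH 7.4). Stock RBC mixed with hypotonic buffer (50 mM NaCl, 10 mM phosphate, pH 7.4) plus sample at 20–100 µg mL⁻¹.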

SMILES	zone of inhibition at 25 µg/mL (Staphylococcus aureus [1]) [mm]	zone of inhibition at 50 µg/mL (Staphylococcus aureus [2]) [mm]	zone of inhibition at 75 µg/mL (Staphylococcus aureus [3]) [mm]	zone of inhibition at 100 µg/mL (Staphylococcus aureus [4]) [mm]	zone of inhibition at 25 µg/mL (Bacillus subtilis [5]) [mm]	zone of inhibition at 50 µg/mL (Bacillus subtilis [6]) [mm]	zone of inhibition at 75 µg/mL (Bacillus subtilis [7]) [mm]	zone of inhibition at 100 µg/mL (Bacillus subtilis [8]) [mm]	zone of inhibition at 25 µg/mL (Escherichia coli [9]) [mm]	zone of inhibition at 50 µg/mL (Escherichia coli [10]) [mm]	zone of inhibition at 75 µg/mL (Escherichia coli [11]) [mm]	zone of inhibition at 100 µg/mL (Escherichia coli [12]) [mm]	zone of inhibition at 25 µg/mL (Klebsiella pneumoniae [13]) [mm]	zone of inhibition at 50 µg/mL (Klebsiella pneumoniae [14]) [mm]	zone of inhibition at 75 µg/mL (Klebsiella pneumoniae [15]) [mm]	zone of inhibition at 100 µg/mL (Klebsiella pneumoniae [16]) [mm]	zone of inhibition at 25 µg/mL (Aspergillus niger [17]) [mm]	zone of inhibition at 50 µg/mL (Aspergillus niger [18]) [mm]	zone of inhibition at 75 µg/mL (Aspergillus niger [19]) [mm]	zone of inhibition at 100 µg/mL (Aspergillus niger [20]) [mm]	also measured
Cl.NCC(=O)Oc1ccc2c(=O)c3ccccc3oc2c1	10	15	19	23	10	15	21	26	12	17	21	24	17	22	27	30	7	10	14	17	zone of inhibition at 25 µg/mL (Candida albicans [21]): 9 mm; zone of inhibition at 50 µg/mL (Candida albicans [22]): 11 mm; zone of inhibition at 75 µg/mL (Candida albicans [23]): 16 mm; zone of inhibition at 100 µg/mL (Candida albicans [24]): 20 mm; zone of inhibition at 25 µg/mL (Fusarium oxysporum [25]): 7 mm; zone of inhibition at 50 µg/mL (Fusarium oxysporum [26]): 10 mm; zone of inhibition at 75 µg/mL (Fusarium oxysporum [27]): 14 mm; zone of inhibition at 100 µg/mL (Fusarium oxysporum [28]): 17 mm; IC50 (Erythrocyte): 70 µg/mL
Cl.N[C@@H](CS)C(=O)Oc1ccc2c(=O)c3ccccc3oc2c1	20	29	35	39	19	26	31	34	19	28	34	39	15	23	30	37	19	27	32	37	zone of inhibition at 25 µg/mL (Candida albicans [21]): 17 mm; zone of inhibition at 50 µg/mL (Candida albicans [22]): 26 mm; zone of inhibition at 75 µg/mL (Candida albicans [23]): 35 mm; zone of inhibition at 100 µg/mL (Candida albicans [24]): 40 mm; zone of inhibition at 25 µg/mL (Fusarium oxysporum [25]): 20 mm; zone of inhibition at 50 µg/mL (Fusarium oxysporum [26]): 28 mm; zone of inhibition at 75 µg/mL (Fusarium oxysporum [27]): 33 mm; zone of inhibition at 100 µg/mL (Fusarium oxysporum [28]): 39 mm; IC50 (Erythrocyte): 30 µg/mL
C[C@H](NC(=O)OC(C)(C)C)C(=O)Oc1ccc2c(=O)c3ccccc3oc2c1	6	10	14	19	8	14	19	22	17	14	20	23	6	13	19	22	8	12	15	18	zone of inhibition at 25 µg/mL (Candida albicans [21]): 7 mm; zone of inhibition at 50 µg/mL (Candida albicans [22]): 12 mm; zone of inhibition at 75 µg/mL (Candida albicans [23]): 15 mm; zone of inhibition at 100 µg/mL (Candida albicans [24]): 17 mm; zone of inhibition at 25 µg/mL (Fusarium oxysporum [25]): 6 mm; zone of inhibition at 50 µg/mL (Fusarium oxysporum [26]): 10 mm; zone of inhibition at 75 µg/mL (Fusarium oxysporum [27]): 14 mm; zone of inhibition at 100 µg/mL (Fusarium oxysporum [28]): 18 mm; IC50 (Erythrocyte): 70 µg/mL (≈ 183 µM)
CC[C@H](C)[C@H](N)C(=O)Oc1ccc2c(=O)c3ccccc3oc2c1.Cl	7	12	19	23	11	17	20	24	10	13	18	22	8	13	18	24	10	15	18	23	zone of inhibition at 25 µg/mL (Candida albicans [21]): 10 mm; zone of inhibition at 50 µg/mL (Candida albicans [22]): 14 mm; zone of inhibition at 75 µg/mL (Candida albicans [23]): 16 mm; zone of inhibition at 100 µg/mL (Candida albicans [24]): 20 mm; zone of inhibition at 25 µg/mL (Fusarium oxysporum [25]): 11 mm; zone of inhibition at 50 µg/mL (Fusarium oxysporum [26]): 15 mm; zone of inhibition at 75 µg/mL (Fusarium oxysporum [27]): 19 mm; zone of inhibition at 100 µg/mL (Fusarium oxysporum [28]): 21 mm; IC50 (Erythrocyte): 68 µg/mL
C[C@H](N)C(=O)Oc1ccc2c(=O)c3ccccc3oc2c1.Cl	9	13	19	22	11	16	19	23	15	19	22	26	8	16	23	28	8	12	15	18	zone of inhibition at 25 µg/mL (Candida albicans [21]): 7 mm; zone of inhibition at 50 µg/mL (Candida albicans [22]): 12 mm; zone of inhibition at 75 µg/mL (Candida albicans [23]): 15 mm; zone of inhibition at 100 µg/mL (Candida albicans [24]): 17 mm; zone of inhibition at 25 µg/mL (Fusarium oxysporum [25]): 6 mm; zone of inhibition at 50 µg/mL (Fusarium oxysporum [26]): 10 mm; zone of inhibition at 75 µg/mL (Fusarium oxysporum [27]): 16 mm; zone of inhibition at 100 µg/mL (Fusarium oxysporum [28]): 18 mm; IC50 (Erythrocyte): 78 µg/mL
